For 9 compounds, IC50, Activity and inhibition results are on record in ChEMBL document CHEMBL3745686 (Eur J Med Chem, 2016).

Calls of active or inactive are those of the source. No cut-off for these calls is given here.

Experiment [1] has as its target T1, P2Y purinoceptor 1 (Homo sapiens, UniProt P47900). The experiment is described as follows: Antagonist activity at human platelet P2Y1 receptor assessed as inhibition of ADP-induced increase in cytosolic calcium level by FLUO-4 staining based flow cytometric analysis. The class given is functional. The essentials: (§1)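 Stimulus was extracellular Ca2+ uptake on 1 μM test compound (P2X1, scaled to 20 μM β,γ-CH2-ATP as 100%, selective P2Y1 inhibitor control), or 3 μM ADP (P2Y1 antagonism; omitted for agonism).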

Experiment [2] has as its target T1, P2Y purinoceptor 1. The experiment is described as follows: Agonist activity at human platelet P2Y1 receptor assessed as increase in cytosolic calcium level by FLUO-4 staining based flow cytometric analysis. It is filed as functional. In short, it runs like this:
as §1

The target in experiment [3] is T2, P2X purinoceptor 1 (Homo sapiens) (UniProt P51575).
T2 sequence (whole entry): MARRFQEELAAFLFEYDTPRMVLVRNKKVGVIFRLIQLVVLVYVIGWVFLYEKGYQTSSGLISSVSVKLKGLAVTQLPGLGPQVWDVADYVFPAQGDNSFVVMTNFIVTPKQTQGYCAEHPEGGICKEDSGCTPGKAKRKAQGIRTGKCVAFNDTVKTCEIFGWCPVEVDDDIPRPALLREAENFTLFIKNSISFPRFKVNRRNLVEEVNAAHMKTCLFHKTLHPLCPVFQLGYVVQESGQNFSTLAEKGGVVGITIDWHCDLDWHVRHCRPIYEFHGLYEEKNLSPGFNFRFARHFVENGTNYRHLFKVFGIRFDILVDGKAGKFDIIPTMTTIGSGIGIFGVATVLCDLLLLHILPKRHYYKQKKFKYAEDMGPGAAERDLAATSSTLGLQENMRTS
The experiment is described as follows: Agonist activity at human platelet P2X1 receptor assessed as increase in cytosolic calcium level at 1 uM by […] staining based flow cytometric analysis relative to beta,gamma-CH2-ATP. The essentials:
as §1

Experiment [4] concerns the target T3, P2Y purinoceptor 12 (Homo sapiens, UniProt Q9H244). The experiment is described as follows: Antagonist activity at human platelet P2Y12 receptor assessed as inhibition of ADP-mediated decrease in intra-platelet phosphorylated VASP by flow cytometric analysis.
Experiment [5] deals with T3, P2Y purinoceptor 12. The experiment is described as follows: Agonist activity at human platelet P2Y12 receptor assessed as decrease in intra-platelet phosphorylated VASP by flow cytometric analysis.
A further experiment has as its system Platelet. Nature of the experiment: Anti-aggregatory activity in human platelet rich plasma assessed as inhibition of ADP-induced platelet shape change. It is filed as functional, cell-free.

T3 sequence (Q9H244 whole entry): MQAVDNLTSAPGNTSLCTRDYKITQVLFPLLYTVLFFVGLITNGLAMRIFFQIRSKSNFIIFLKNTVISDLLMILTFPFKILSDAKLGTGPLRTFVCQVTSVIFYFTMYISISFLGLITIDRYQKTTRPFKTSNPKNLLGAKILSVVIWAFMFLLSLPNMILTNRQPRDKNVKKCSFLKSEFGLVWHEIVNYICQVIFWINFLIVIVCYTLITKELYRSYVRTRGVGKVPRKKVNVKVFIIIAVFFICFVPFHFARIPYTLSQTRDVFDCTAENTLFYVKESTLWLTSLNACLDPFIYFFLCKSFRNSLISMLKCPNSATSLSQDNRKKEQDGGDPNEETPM
T1 sequence (P47900 whole entry): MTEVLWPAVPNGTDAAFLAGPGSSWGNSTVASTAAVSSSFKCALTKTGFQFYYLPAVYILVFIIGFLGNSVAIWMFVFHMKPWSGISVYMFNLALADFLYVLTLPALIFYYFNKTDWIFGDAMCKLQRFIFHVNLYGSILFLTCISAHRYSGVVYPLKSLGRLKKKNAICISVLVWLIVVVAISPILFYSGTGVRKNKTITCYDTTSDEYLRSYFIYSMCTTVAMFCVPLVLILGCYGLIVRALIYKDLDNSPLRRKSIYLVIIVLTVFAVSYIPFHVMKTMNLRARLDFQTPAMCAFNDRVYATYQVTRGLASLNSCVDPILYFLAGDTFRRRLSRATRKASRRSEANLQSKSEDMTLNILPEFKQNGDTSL

Consider `CNc1ncnc2c1ncn2[C@H]1C[C@H](OP(=O)(O)O)[C@@H](COP(=O)(O)O)O1`, for which the IC50 on P2Y purinoceptor 1 [1] was found to be 2250 nM.
Consider `CSc1nc(N)c2ncn([C@@H]3O[C@H](COP(=O)(O)OP(=O)(O)OP(=O)(O)OP(=O)(O)OC[C@H]4O[C@@H](n5cnc6c(N)nc(SC)nc65)[C@H](O)[C@@H]4O)[C@@H](O)[C@H]3O)c2n1`, for which the result on P2Y purinoceptor 1 [2] and at P2Y purinoceptor 12 [5] was inactive. In addition, the Activity in experiment [3] came to 48%. The IC50 on P2Y purinoceptor 12 [4] stood at 1400 nM; on P2Y purinoceptor 1 [1] it was 4900 nM. In the experiment with Platelet, the inhibition result was “Active”.
For `CSc1nc(N)c2ncn([C@@H]3O[C@H](COP(=O)(O)OP(=O)(O)C(Cl)P(=O)(O)OP(=O)(O)OC[C@H]4O[C@@H](n5cnc6c(N)nc(SC)nc65)[C@H](O)[C@@H]4O)[C@@H](O)[C@H]3O)c2n1` (stereo partly drawn), the outcome at P2Y purinoceptor 1 [2] and on P2Y purinoceptor 12 [5] was inactive. The IC50 stood at 310 nM at P2Y purinoceptor 12 [4] and 29000 nM on P2Y purinoceptor 1 [1]. Further, the inhibition entry with Platelet is “Active”.
On to `CNc1nc(SC)nc2c1ncn2[C@@H]1O[C@H](COP(=O)(S)OP(=O)(O)C(Cl)P(=O)(O)OP(=O)(S)OC[C@H]2O[C@@H](n3cnc4c(NC)nc(SC)nc43)[C@H](O)[C@@H]2O)[C@@H](O)[C@H]1O` (stereo partly drawn), for which the result on P2Y purinoceptor 1 [2] and at P2Y purinoceptor 12 [5] was inactive. For the same compound, the Activity in experiment [3] is 92%. Moreover, the IC50 on P2Y purinoceptor 12 [4] is 730 nM; at P2Y purinoceptor 1 [1], 360 nM. In addition, the inhibition entry with Platelet is “Active”.
As for `CCCSc1nc(N)c2ncn([C@@H]3O[C@H](COP(=O)(S)OP(=O)(O)C(Cl)P(=O)(O)OP(=O)(S)OC[C@H]4O[C@@H](n5cnc6c(N)nc(SCCC)nc65)[C@H](O)[C@@H]4O)[C@@H](O)[C@H]3O)c2n1` (mixture of isomers), the result at P2Y purinoceptor 1 [2] and at P2Y purinoceptor 12 [5] was inactive. Moreover, the Activity in experiment [3] came to 31%. In addition, the values for the IC50 at P2Y purinoceptor 12 [4] and on P2Y purinoceptor 1 [1] were 1020 nM and 6300 nM, respectively. Further, the inhibition entry with Platelet was “Active”.
Regarding `CCCCCSc1nc(N)c2ncn([C@@H]3O[C@H](COP(=O)(S)OP(=O)(O)C(Cl)P(=O)(O)OP(=O)(S)OC[C@H]4O[C@@H](n5cnc6c(N)nc(SCCCCC)nc65)[C@H](O)[C@@H]4O)[C@@H](O)[C@H]3O)c2n1` (mixture of isomers), the result on P2Y purinoceptor 1 [2] and on P2Y purinoceptor 12 [5] was inactive. Besides, in experiment [3], the Activity stood at 4.7%. Further, the figures for the 50% inhibitory concentration (IC50) at P2Y purinoceptor 12 [4] and on P2Y purinoceptor 1 [1] were 3100 nM and 4210 nM, respectively. Also, the inhibition result in the experiment on Platelet was “Active”.
With `Nc1nc(SCCC(F)(F)F)nc2c1ncn2[C@@H]1O[C@H](COP(=O)(S)OP(=O)(O)C(Cl)P(=O)(O)OP(=O)(S)OC[C@H]2O[C@@H](n3cnc4c(N)nc(SCCC(F)(F)F)nc43)[C@H](O)[C@@H]2O)[C@@H](O)[C@H]1O` (mixture of isomers), the outcome on P2Y purinoceptor 1 [2] and at P2Y purinoceptor 12 [5] was inactive. In addition, the Activity in experiment [3] is 4.7%. Moreover, the results for the IC50 at P2Y purinoceptor 12 [4] and on P2Y purinoceptor 1 [1] were 210 nM and 5200 nM, respectively. In addition, in the experiment with Platelet, the inhibition result is “Active”.
In the case of `CSc1nc(N)c2ncn([C@@H]3O[C@H](COP(=O)(S)OP(=O)(O)OP(=O)(O)OP(=O)(S)OC[C@H]4O[C@@H](n5cnc6c(N)nc(SC)nc65)[C@H](O)[C@@H]4O)[C@@H](O)[C@H]3O)c2n1` (mixture of isomers), the result at P2Y purinoceptor 1 [2] and at P2Y purinoceptor 12 [5] was inactive. In addition, the Activity in experiment [3] is 3%. For the same compound, the IC50 at P2Y purinoceptor 12 [4] came to 2400 nM; on P2Y purinoceptor 1 [1], 160 nM. The inhibition result with Platelet was “Active”.
For the compound `Nc1ncnc2c1ncn2[C@@H]1O[C@H](COP(=O)(S)OP(=O)(O)C(Cl)P(=O)(O)OP(=O)(S)OC[C@H]2O[C@@H](n3cnc4c(N)ncnc43)[C@H](O)[C@@H]2O)[C@@H](O)[C@H]1O` (mixture of isomers), the concentration for half-maximal inhibition (IC50) on P2Y purinoceptor 1 [1] stood at 10200 nM.
